Measurements published in ChEMBL document CHEMBL4513216, “Probing the Open Global Health Chemical Diversity Library for Multistage-Active Starting Points for Next-Generation Antimalarials” (ACS Infect Dis, 2020).

Test: Toxicity liver stage against HepG2, at 10uM
Format: cell-based
Design: test concentration 10 uM, cell line HepG2-A16-CD81EGFP
Conditions: human, HepG2-A16-CD81EGFP cells; read-out: INHIBITION
Procedure, shortened: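 Uninfected HepG2-A16-CD81EGFP cells, 3 × 10^3 per well, 1536-well, plated on prespotted compound at 10 μM final, parasite-free screening media added to match infected plates; puromycin 10 μM positive, DMSO 0.5% negative; run in parallel with 48 h PbLuc assay at 37 °C, 5% CO2; viability by CellTiter-Glo luminescence, normalized to controls.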

Row | SMILES | cytotoxicity at 10 µM
1 | CN(C)C(=O)c1c[nH]nc1-c1ccc(CNC(=O)c2cnccn2)cc1 | -0.56%
2 | CCc1ccc(C2CC(=O)Nc3n[nH]cc32)o1 (centres undefined) | 0.0773%
3 | Cc1ncsc1CN1CC[C@H]2OCC[C@@]2(C(=O)NCC2CC2)C1 | 2.4%
4 | C=C(C)COc1ccccc1CN1CCC(NC(C)=O)CC1 | 11.9%
5 | CNS(=O)(=O)CCCN1CCCCCC1c1ccc(C)o1 (centres undefined) | -7.58%
6 | CNC(=O)Cc1noc(Cc2cccc(Cl)c2)n1 | 0.335%
7 | c1ccc(-c2noc(CCCN3CCCC3Cn3cncn3)n2)cc1 (centres undefined) | -2.06%
8 | C[C@@H]1C[C@H](C(F)(F)F)n2nc(C3CCN(C(=O)C(C)(C)C)CC3)cc2N1 | -32.8%
9 | COc1ccc(-c2cc(N)on2)cc1OC | -9.85%
10 | COc1ccccc1OCCN1CCCCC1Cn1cncn1 (centres undefined) | -32.7%
11 | c1cc(CN2C[C@@H]3OCCN(CC4CC4)[C@@H]3C2)n[nH]1 | -109%
12 | CCC(=O)N1CCCC1c1nc(N(C)C)ncc1-c1ccc(Cl)cc1 (centres undefined) | 5.82%
13 | COc1ccccc1CC(=O)N1CCCC(c2cc(C)[nH]n2)C1 (centres undefined) | -21%
14 | O=S(=O)(N1CCCCC1)N1CCCN(CC2CCCO2)CC1 (centres undefined) | -3.94%
15 | Cc1ccc(NC(=O)C2CSCN2C(=O)c2cnsn2)c(C)c1 (centres undefined) | -0.955%
16 | COC(=O)c1cccc(NC(=O)CCn2nc(-c3cccs3)oc2=O)c1 | -8.13%
17 | O=C(C1CCC1)N1CCC2(COCc3cnc(-c4cccnc4)nc32)C1 (centres undefined) | 3.5%
18 | c1nc2c(c(NCCCn3cncn3)n1)CCN(CC1CCOC1)CC2 (centres undefined) | -10.6%
19 | O=C(Cc1ccsc1)N1CCC(c2n[nH]c3nccnc23)CC1 | -10.6%
20 | c1ccc(O[C@H]2COCCN(CC3CC3)C2)cc1 | 5.76%
21 | CCn1nc(C)c2c1cnn2CC(=O)NC(C)c1cccc(OC)c1 (centres undefined) | 25.8%
22 | OCC1COCCN(Cc2cc(C3CCCCC3)no2)C1 (centres undefined) | 6.44%

Row | SMILES | cytotoxicity at 10 µM
23 | O[C@@H]1CN(Cc2ccc(F)cc2)CC[C@H]1NCc1ccccn1 | -2.83%
24 | Cc1ccccc1C1CCCN1Cc1ccc(S(=O)(=O)N(C)C)o1 (centres undefined) | -3.42%
25 | CN1CCC(N[C@@H]2CO[C@H](CNC(=O)Nc3ccccc3)[C@H]2O)CC1 | 6.31%
26 | CC(=O)Nc1ccc(CNCC(O)c2ccc(C)cc2)cc1 (centres undefined) | -0.684%
27 | CC(C)(C)c1cc(C[C@H]2CNCC[C@H]2CC(=O)NC2CCCCC2)no1 | 2.82%
28 | Cn1ccnc1CN1CCCN(C(=O)c2ccc3[nH]cnc3c2)CC1 | -0.565%
29 | Cc1ccc(CNC2(Cc3cc(-c4ccccn4)on3)COC2)o1 | 8.91%
30 | NCC1Cc2cc(-c3nccc(N4CCC(O)CC4)n3)cc(F)c2O1 (centres undefined) | 14.2%
31 | Cc1csc(CNc2nc3c(s2)c(C)nn3C)n1 | -109%
32 | COc1ccc(C(=O)N2CCCCC2Cn2cccn2)c(F)c1 (centres undefined) | -5.38%
33 | C[C@@H]1CN(C(=O)Cn2ccc3ncccc3c2=O)C[C@H](C)O1 | -5.64%
34 | Fc1ccc(CN2CCCN(Cc3cscn3)CC2)cc1 | 2.62%
35 | CC(=O)N1Cc2ccccc2C[C@H]1C(=O)Nc1ccccn1 | -3.09%
36 | O=C1CC[C@H]2CN(c3ncc(F)cn3)CC[C@H]2N1CCc1c[nH]cn1 | 3.96%
37 | Cn1cccc1C(=O)N1CCN(Cc2ccncc2)c2ncccc2C1 | -0.395%
38 | Cc1nnc(N2CCN(C)C3(CCC(=O)N(CCO)CC3)C2)s1 (centres undefined) | -9.2%
39 | CS(=O)(=O)N1CCOCC2(CCN(c3cnccn3)CC2)C1 | -107%
40 | CCn1ccc2ccc(CN3CCCC3c3nc(C(C)C)no3)cc21 (centres undefined) | 5.15%
41 | CC1CCN(c2nc3cn(C4CCS(=O)(=O)C4)c(=O)c-3c[nH]2)CC1 (centres undefined) | -14.2%
42 | O=C(O)c1cccnc1CN1CCCC1CCc1ccccc1 (centres undefined) | 10.9%
43 | O=S1(=O)NC(C2CCCN(S(=O)(=O)N3CCCC3)C2)=Nc2ccccc21 (centres undefined) | 2.17%
44 | O=C(C1=COCCO1)N1CC(Oc2nc3c(Cl)cccc3s2)C1 | 38.2%

Row | SMILES | cytotoxicity at 10 µM
45 | O=C(NCCNc1cnccn1)C1CCN(C(=O)N2CCCC2)CC1 | -0.577%
46 | Cc1nnsc1C(=O)NCc1nn(C)c2c1COCC2 | -0.543%
47 | Cc1ccc(C(=O)N2CCn3c(COCC4CC4)cnc3C2C)nc1 (centres undefined) | 3.58%
48 | Cc1nc(N2CCOCC2)nc2c1CCN(C(=O)C1CC1)CC2 | 2.23%
49 | O=S1(=O)NC[C@H]2CCN(Cc3ccccc3)CC[C@H]21 | -10.5%
50 | CC(=O)N1C[C@H](NC(=O)c2csc(C(C)C)c2)[C@@H](C(C)C)C1 | -18.2%
51 | CN(CC(N)=O)Cc1c(Cl)ccc2cccnc12 | 4.53%
52 | Cc1c[nH]c(CN2CCOC(c3ccc(Cl)c(Cl)c3)C2)c(C)c1=O (centres undefined) | 17.7%
53 | O=C(NCCN1CCCC1)c1nc2c(o1)CN(C(=O)c1cccnc1)C2 | -1.08%
54 | CC(C)(C)S(=O)(=O)CCNC(=O)c1ccc2ccccc2c1 | 0.995%
55 | CNC(=O)C1(CCCc2ccncc2)CCCCN1 (centres undefined) | -37.5%
56 | c1cc(CN2CC[C@H]3CO[C@H](CN4CCOCC4)[C@H]3C2)cs1 | 4.91%
57 | CCc1ccc(CN2C[C@@H](c3nc(C)no3)C[C@H]3OCC[C@H]32)o1 | -75.8%
58 | Cc1noc(C)c1-c1ccnc(C2CCNCC2)c1 | -8.41%
59 | CCn1cc(CN2CCN(Cc3cc(C)cc(C)c3)C(=O)C2)cc1C#N | 1.72%
60 | CN(C)CCn1c2c(ccc1=O)CCN(C(=O)c1ccoc1)CC2 | 6.2%
61 | Cc1cc(C[S+]([O-])CC(=O)NCC(C)C)no1 (centres undefined) | -4.17%
62 | CCC(CC)C(=O)NC1CCCc2nc(N3CCOCC3)ncc21 (centres undefined) | 4.99%
63 | COCCNC(=O)C[C@@H]1COC[C@H]2CN(Cc3cccnc3)C[C@@H]12 | 2.13%
64 | CCc1nnsc1C(=O)N1CCCN(Cc2ccccc2)CC1 | 7.57%
65 | Cc1cc(Br)ccc1NCC(=O)Nc1cc(C(C)(C)C)no1 | 5.09%
66 | Cc1ccc(CNC2(Cc3cc(CO)on3)COC2)o1 | 0.305%

Row | SMILES | cytotoxicity at 10 µM
67 | Cc1oc(C(C)C)cc1C(=O)N1CCN(c2cnn(C)c(=O)c2)CC1 | 1.27%
68 | Cn1cc(C2(C)CN(Cc3ccc(N4CCCC4)nc3)CCO2)cn1 (centres undefined) | 8.32%
69 | O=C(CCc1cc(O)no1)N1CCCC(COc2ccc(F)cc2)C1 (centres undefined) | 2.47%
70 | CCn1ccnc1CN1CCC(CNC(=O)c2ccc(C)nc2)C1 (centres undefined) | -8.8%
71 | COc1ccc(C2=CCN(C(=O)C3CCCN(C(N)=O)C3)CC2)cc1 (centres undefined) | -10.1%
72 | COc1ccc(C(=O)c2cnc(C(C)C)n2C)cc1 | 15.5%
73 | O=C(COc1ccc2c(c1)CCC2)NS(=O)(=O)c1cncc(Br)c1 | -5.82%
74 | O=C(NCC1CC1)C1CCCN(c2cccc(C(F)(F)F)n2)C1 (centres undefined) | 8.21%
75 | Cc1nc(C)c(-c2ccn(CC(=O)Nc3cnn(C)n3)n2)s1 | 74%
76 | CCN1CCN(C2CCN(CC(=O)NCC(F)(F)F)CC2)C1=O | -2.99%
77 | c1cncc(N2CCCC3(CCN(CC4CCCO4)CC3)C2)c1 (centres undefined) | 5.15%
78 | COCCNC(=O)[C@@H]1CC[C@@H]2[C@@H](CCN2c2ncc(F)cn2)O1 | -0.554%
79 | CCC(CC)CN(C)Cc1nc(-c2ccccc2NS(C)(=O)=O)oc1C | -7.69%
80 | CC(O)CNc1c(NCc2ccco2)c(=O)c1=O (centres undefined) | -3.04%
81 | CCc1nc(CNCC2(C(N)=O)CCOCC2)cs1 | -3.97%
82 | O=C(CC1CC1)N1Cc2nccn2CC(COc2cccnc2)C1 (centres undefined) | 5.09%
83 | CNS(=O)(=O)Cc1cccc(CNc2ccc(C#N)cn2)c1 | -11.2%
84 | CC(C)Cc1ncc2c(n1)CN(c1nccc(NC(C)C)n1)C2 | -10.7%
85 | Cc1nccn1C1CCCN(C(=O)c2cccc(S(C)(=O)=O)c2)C1 (centres undefined) | -11.6%
86 | c1ccc(Cn2ccnc2CN2CCCC2c2noc(C3CC3)n2)cc1 (centres undefined) | -0.818%
87 | Cc1ncsc1CCN(C)C1CCN(c2ncnc3[nH]cnc23)CC1 | -39%
88 | CC(C)Cc1noc(CN2CCN(C(=O)c3ccccc3F)CC2)n1 | -10.8%

Row | SMILES | cytotoxicity at 10 µM
89 | COCCN1CC2(CCN(C(=O)c3ccno3)CC2)c2ccccc21 | 0.729%
90 | c1nc(N2CCCC(Cn3cncn3)C2)c2sccc2n1 (centres undefined) | 6.74%
91 | CC(C)c1nc(C(=O)N2CCc3ccccc3C2C(=O)O)cs1 (centres undefined) | 9.63%
92 | CN1CCN(C(=O)c2cn(Cc3ccccc3)c3ncccc23)CC1 | -6.63%
93 | O=C1CN(Cc2nnc(-c3ccc(Br)cc3)o2)CCN1 | 2.55%
94 | CNS(=O)(=O)c1cccc(C(C)NCc2ccccc2)c1 (centres undefined) | -2.29%
95 | COCc1cc(NCC(F)(F)F)n2nccc2n1 | 17%
96 | CCn1cnnc1C1CCN(C(=O)c2cnc(C)s2)CC1 | -8.45%
97 | COc1ccc(C2=CCN(C(=O)C3CCCN(C(C)=O)C3)CC2)cc1 (centres undefined) | -13.4%
98 | Cc1ccc(F)c(NCC(C)(C)S(C)(=O)=O)c1 | -7.6%
99 | COCC(=O)NCCc1nc(N(C)C)ncc1-c1ccncc1 | -3.46%
100 | COc1cc(CNC(C)Cn2cccn2)cc2c1OCO2 (centres undefined) | 1.58%
101 | O=C(CS(=O)(=O)c1ncccc1Cl)NC1CCCc2ccccc21 (centres undefined) | -7.69%
102 | CC(C)NC(=O)[C@@]12CCO[C@@H]1CCN(Cc1ccco1)C2 | -3.31%
103 | Cc1c(CNC(=O)c2cn(CCC3CCCCN3)nn2)cnn1C (centres undefined) | -3.44%
104 | COCCCN1CCN([C@@H]2c3ccccc3C3(CCNCC3)[C@H]2O)CC1 | -4.86%
105 | CC(C)(CNC(=O)Nc1ccc(S(=O)(=O)C(F)F)cc1)N1CCOCC1 | 4.44%
106 | N#Cc1ccc(OCC(O)CN2CCc3cncnc3C2)cc1 (centres undefined) | -8.61%
107 | CN1CCCC1CNC(=O)CCCOc1ccc(Br)cc1 (centres undefined) | -7.69%
108 | CC1CCN(c2cc(-n3cnc(C(=O)N4CCSCC4)c3)ncn2)CC1 | 0.668%
109 | Nc1nnc(CCCNc2ncnc3c2CCN(C(=O)C2CC2)C3)s1 | -3.94%
